ChEMBL document CHEMBL1134589, “Antimalarial simplified 3-aryltrioxanes: synthesis and preclinical efficacy/toxicity testing in rodents” (2001)

Experiments:
[1] = tested on: Mus musculus; experiment: Antimalarial efficacy against Plasmodium berghei in mice (Mus musculus) when administered intravenously each day for 4 days to five mice (Mus musculus) per dose regimen; type: functional; conditions: iv, 96 h
Procedure, shortened: (§1)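 P. berghei-infected mice; four doses (1, 3, 10 and 30 mg/kg) given once daily for four days, five mice per dose regimen, by sc or iv route as per line. ED50 and ED90 derived from the dose–response, reported in mg/kg and µmol/kg.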

[2] = tested on: Mus musculus; experiment: Antimalarial efficacy against Plasmodium berghei in mice (Mus musculus) when administered subcutaneously each day for 4 days to five mice (Mus musculus) per dose regimen; type: functional; conditions: sc, 96 h; procedure, shortened: as §1

CO[C@@H]1O[C@@]2(c3ccc(C(=O)O)cc3)CC[C@H]3CCCC[C@]31OO2
ED50 [1]: 19.5 mg/kg
ED90 [1]: 55 mg/kg
ED50 [2]: 22.5 mg/kg
ED90 [2]: 112 mg/kg

CO[C@H]1O[C@@]2(c3ccc(C(=O)O)cc3)CC[C@H]3CCCC[C@]31OO2
ED50 [1]: 16.5 mg/kg
ED90 [1]: 48 mg/kg
ED50 [2]: 10.5 mg/kg
ED90 [2]: 19.5 mg/kg

CO[C@@H]1O[C@@]2(c3ccc(F)cc3)CC[C@H]3CCCC[C@]31OO2
ED50 [1]: 4 mg/kg
ED90 [1]: 8 mg/kg
ED50 [2]: 4.7 mg/kg
ED90 [2]: 8.3 mg/kg

C[C@@H]1[C@H](OCc2ccc(C(=O)O)cc2)O[C@@H]2O[C@@]3(C)CC[C@@H]4[C@@H](C)CC[C@@H]1[C@]24OO3 [ARTELINIC ACID]
ED50 [1]: 4.3 mg/kg
ED90 [1]: 15.5 mg/kg
ED50 [2]: 6.6 mg/kg
ED90 [2]: 14 mg/kg

CCO[C@H]1O[C@@H]2O[C@@]3(C)CC[C@H]4[C@H](C)CC[C@@H]([C@H]1C)[C@@]24OO3 [ARTEMOTIL]
ED50 [1]: 0.46 mg/kg
ED50 [2]: 0.9 mg/kg
ED90 [2]: 1.4 mg/kg

CCN(CC)CCCC(C)Nc1ccnc2cc(Cl)ccc12 (stereo unspecified) [CHLOROQUINE]
ED50 [1]: 5 mg/kg
ED50 [2]: 1 mg/kg
